Measurements of several laboratories.
CA1: Carbonic anhydrase 1 (CA1, Homo sapiens, UniProt P00915)
CA2: Carbonic anhydrase 2 (CA2, Homo sapiens, UniProt P00918)
ADRA2A: Alpha-2A adrenergic receptor (ADRA2A, Homo sapiens, UniProt P08913)

For `Cc1ccc(-n2cc(CNC(=O)c3ccc(=O)oc3)nn2)cc1`, the Ki was greater than 100000 nM (CA1; enzyme activity, inhibitor, stopped-flow).
`NS(=O)(=O)c1nnc(NC(=O)C2CCC3(CCCC3)CC2)s1` gave a Ki of 59.4 nM (CA2; enzyme activity, inhibitor, stopped-flow).
With `O=C(NCc1cn(-c2ccc(Cl)cc2)nn1)c1ccc(=O)oc1` the Ki was greater than 100000 nM (CA1; enzyme activity, inhibitor, stopped-flow).
`Cc1cc(Oc2ncccc2CN2CCN(c3ccc(Br)cc3)CC2)ccc1-c1c(C)c(=O)[nH]c(=O)n1C` gave a Ki of 841 nM (ADRA2A; ligand displacement, radioligand).
With `NS(=O)(=O)c1nnc(NC(=O)C2CCC3(CCCCC3)C2)s1` (stereo not drawn) the Ki was 220 nM (CA1; enzyme activity, inhibitor, stopped-flow).
The Ki of `Cc1ccc(OC(=O)c2ccc(=O)oc2)cc1` is reported as greater than 100000 nM (CA1; enzyme activity, inhibitor, stopped-flow).
The Ki of `CC[C@H]1OC(=O)[C@H](C)[C@@H](O[C@H]2C[C@@](C)(OC)[C@@H](O)[C@H](C)O2)[C@H](C)[C@@H](O[C@@H]2O[C@H](C)C[C@H](N(C)C)[C@H]2O)[C@](C)(O)C[C@@H](C)CN(C)[C@H](C)[C@@H](O)[C@]1(C)O` is reported as 8170 nM (CA2; enzyme activity, inhibitor, absorbance).
For `Cc1cc(Oc2ncccc2CN2CCN(c3ccccc3O)CC2)ccc1-c1c(C)c(=O)[nH]c(=O)n1C`, the Ki was 57 nM (ADRA2A; ligand displacement, radioligand).
For `CN(C/C=C/C#CC(C)(C)C)Cc1cccc2ccccc12`, the Ki was 20300 nM (CA2; enzyme activity, inhibitor, absorbance).
The Ki of `Cc1cc(Oc2ncccc2CN2CCN(c3ccc([N+](=O)[O-])cc3C(F)(F)F)CC2)ccc1-c1c(C)c(=O)[nH]c(=O)n1C` is reported as 2110 nM (ADRA2A; ligand displacement, radioligand).
For `NS(=O)(=O)c1nnc(NC(=O)CN2CCC(F)CC2)s1`, the Ki was 68.2 nM (CA1; enzyme activity, inhibitor, stopped-flow).
The Ki of `Nc1nc2c(ncn2COCCO)c(=O)[nH]1` is reported as 8680 nM (CA2; enzyme activity, inhibitor, absorbance).
`Cc1ccc(-n2cc(COC(=O)c3ccc(=O)oc3)nn2)cc1` gave a Ki of greater than 100000 nM (CA1; enzyme activity, inhibitor, stopped-flow).
`CCN1/C(=C/C(C)=O)Sc2ccc(F)cc21` gave a Ki of 50300 nM (ADRA2A; ligand displacement, radioligand).
`CC(C)(C(=O)O)c1ccc(C(O)CCCN2CCC(C(O)(c3ccccc3)c3ccccc3)CC2)cc1` (stereo not drawn) has a Ki of 17900 nM (CA2; enzyme activity, inhibitor, absorbance).
With `Cc1ccc(C(=O)Nc2nnc(S(N)(=O)=O)s2)cc1` the Ki was 21.1 nM (CA2; enzyme activity, inhibitor, stopped-flow).
The Ki of `Cc1cc(Oc2ncccc2CN2CCN(c3ccccc3C)CC2)ccc1-c1c(C)c(=O)[nH]c(=O)n1C` is reported as 59.4 nM (ADRA2A; ligand displacement, radioligand).
For `O=C(Oc1ccc(-c2ccccc2)cc1)c1ccc(=O)oc1`, the Ki was greater than 100000 nM (CA1; enzyme activity, inhibitor, stopped-flow).
With `CC1=C(/C=C/C(C)=C/C=C/C(C)=C\C(=O)O)C(C)(C)CCC1` the Ki was 5750 nM (CA1; enzyme activity, inhibitor).
The Ki of `Cc1cc(Oc2ncccc2CN2CCN(Cc3ccccc3Cl)CC2)ccc1-c1c(C)c(=O)[nH]c(=O)n1C` is reported as 81.2 nM (ADRA2A; ligand displacement, radioligand).
The Ki of `COc1cc(C)c(/C=C/C(C)=C/C=C/C(C)=C/C(=O)O)c(C)c1C` is reported as 7940 nM (CA2; enzyme activity, inhibitor, absorbance).
`Cc1cc(Oc2ncccc2CN2CCN(c3ccccc3Cl)CC2)ccc1-c1c(C)c(=O)[nH]c(=O)n1C` has a Ki of 80 nM (ADRA2A; ligand displacement, radioligand).
The Ki of `COc1ccnc(C[S+]([O-])c2nc3ccc(OC(F)F)cc3[nH]2)c1OC` (stereo not drawn) is reported as 8720 nM (CA2; enzyme activity, inhibitor, absorbance).
`Cc1cc(Oc2ncccc2CN2CCN(c3ccccc3C#N)CC2)ccc1-c1c(C)c(=O)[nH]c(=O)n1C` gave a Ki of 128 nM (ADRA2A; ligand displacement, radioligand).
`CC1(C)CCN(CC(=O)Nc2nnc(S(N)(=O)=O)s2)CC1` has a Ki of 31.1 nM (CA2; enzyme activity, inhibitor, stopped-flow).
`O=c1[nH]c(=O)n([C@H]2C[C@H](O)[C@@H](CO)O2)cc1/C=C/Br` gave a Ki of 8390 nM (CA1; enzyme activity, inhibitor).
`Cc1cc(Oc2ncccc2CN2CCN(c3c(C)cccc3C)CC2)ccc1-c1c(C)c(=O)[nH]c(=O)n1C` has a Ki of 731 nM (ADRA2A; ligand displacement, radioligand).
